Assay: phase I study BOS172738-01: safety and tolerability
Assay type: in vivo, human
Settings: for patients who discontinued study treatment due to AEs: interim cut-off
How it was run: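 Patients received at least one dose of oral drug given once daily in 28-day cycles. Part A escalated 10–150 mg, by accelerated titration (dose doubling) and then 3+3 Fibonacci steps; part B used 75 mg. AEs were graded by CTCAE v4.03 from first dose to 31 days after last dose. DLTs counted in cycle 1. Missing causality was scored as related and missing grade as grade 3.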

[1] = part A, all dose levels, n = 67
[2] = part B, RET gene-fusion NSCLC, 75 mg, n = 20
[3] = part B, RET gene-mutant MTC, 75 mg, n = 7

Compound: COc1cc2cc(-c3ccc(CC(=O)Nc4cc(C(C)(C)C(F)(F)F)no4)cn3)cnc2cc1OC [BOS172738]
- TEAE related to BOS, any [1]: 61 (91) n (%)
- TEAE related to BOS, grade ≥3 [1]: 39 (58) n (%)
- patients who discontinued study treatment due to AEs (part A, % of 69 screened): 18 (26%) n (%)
- Any TEAE (part B total, n = 50): 50 (100) n (%)
- Any TEAE leading to BOS discontinuation (part B total, n = 50): 7 (14) n (%)
- Any TEAE leading to BOS dose interruption (part B total, n = 50): 33 (66) n (%)
- Any TEAE leading to BOS dose reduction (part B total, n = 50): 10 (20) n (%)
- Any TEAE leading to study discontinuation (part B total, n = 50): 7 (14) n (%)
- Any TEAE related to BOS leading to BOS discontinuation (part B total, n = 50): 2 (4) n (%)
- Any TEAE related to BOS leading to study discontinuation (part B total, n = 50): 1 (2) n (%)
- Any TEAE resulting in death (part B total, n = 50): 2 (4) n (%)
- Any TEAE, grade ≥3 (part B total, n = 50): 41 (82) n (%)
- Serious TEAEs related to BOS (part B total, n = 50): 2 (4) n (%)
- Serious TEAEs, any (part B total, n = 50): 28 (56) n (%)
- TEAE related to BOS, CTCAE grade ≥3: Anemia (part B total, n = 50): 3 (6) n (%)
- TEAE related to BOS, CTCAE grade ≥3: Asthenia (part B total, n = 50): 0 n (%)
- TEAE related to BOS, CTCAE grade ≥3: Blood creatinine phosphokinase increased (part B total, n = 50): 10 (20) n (%)
- TEAE related to BOS, CTCAE grade ≥3: Diarrhea (part B total, n = 50): 0 n (%)
- TEAE related to BOS, CTCAE grade ≥3: Hypophosphatemia (part B total, n = 50): 3 (6) n (%)
- TEAE related to BOS, CTCAE grade ≥3: Lymphopenia (part B total, n = 50): 2 (4) n (%)
- TEAE related to BOS, CTCAE grade ≥3: Muscular weakness (part B total, n = 50): 0 n (%)
- TEAE related to BOS, CTCAE grade ≥3: Myositis (part B total, n = 50): 0 n (%)
- TEAE related to BOS, CTCAE grade ≥3: Neutropenia (part B total, n = 50): 0 n (%)
- TEAE related to BOS, CTCAE grade ≥3: Neutrophil count decreased (part B total, n = 50): 7 (14) n (%)
- TEAE related to BOS, any (part B total, n = 50): 38 (76) n (%)
- TEAE related to BOS, grade ≥3 (part B total, n = 50): 24 (48) n (%)
- Any TEAE (part B, Other, 75 mg, n = 23): 23 (100) n (%)
- Any TEAE leading to BOS discontinuation (part B, Other, 75 mg, n = 23): 5 (22) n (%)
- Any TEAE leading to BOS dose interruption (part B, Other, 75 mg, n = 23): 11 (48) n (%)
- Any TEAE leading to BOS dose reduction (part B, Other, 75 mg, n = 23): 4 (17) n (%)
- Any TEAE leading to study discontinuation (part B, Other, 75 mg, n = 23): 3 (13) n (%)
- Any TEAE related to BOS leading to BOS discontinuation (part B, Other, 75 mg, n = 23): 1 (4) n (%)
- Any TEAE related to BOS leading to study discontinuation (part B, Other, 75 mg, n = 23): 0 n (%)
- Any TEAE resulting in death (part B, Other, 75 mg, n = 23): 1 (4) n (%)
- Any TEAE, grade ≥3 (part B, Other, 75 mg, n = 23): 16 (70) n (%)
- Serious TEAEs related to BOS (part B, Other, 75 mg, n = 23): 1 (4) n (%)
- Serious TEAEs, any (part B, Other, 75 mg, n = 23): 17 (74) n (%)
- TEAE related to BOS, CTCAE grade ≥3: Anemia (part B, Other, 75 mg, n = 23): 1 (4) n (%)
- TEAE related to BOS, CTCAE grade ≥3: Asthenia (part B, Other, 75 mg, n = 23): 0 n (%)
- TEAE related to BOS, CTCAE grade ≥3: Blood creatinine phosphokinase increased (part B, Other, 75 mg, n = 23): 0 n (%)
- TEAE related to BOS, CTCAE grade ≥3: Diarrhea (part B, Other, 75 mg, n = 23): 0 n (%)
- TEAE related to BOS, CTCAE grade ≥3: Hypophosphatemia (part B, Other, 75 mg, n = 23): 1 (4) n (%)
- TEAE related to BOS, CTCAE grade ≥3: Lymphopenia (part B, Other, 75 mg, n = 23): 1 (4) n (%)
- TEAE related to BOS, CTCAE grade ≥3: Muscular weakness (part B, Other, 75 mg, n = 23): 0 n (%)
- TEAE related to BOS, CTCAE grade ≥3: Myositis (part B, Other, 75 mg, n = 23): 0 n (%)
- TEAE related to BOS, CTCAE grade ≥3: Neutropenia (part B, Other, 75 mg, n = 23): 0 n (%)
- TEAE related to BOS, CTCAE grade ≥3: Neutrophil count decreased (part B, Other, 75 mg, n = 23): 1 (4) n (%)
- TEAE related to BOS, any (part B, Other, 75 mg, n = 23): 11 (48) n (%)
- TEAE related to BOS, grade ≥3 (part B, Other, 75 mg, n = 23): 4 (17) n (%)
- Any TEAE [2]: 20 (100) n (%)
- Any TEAE leading to BOS discontinuation [2]: 1 (5) n (%)
- Any TEAE leading to BOS dose interruption [2]: 17 (85) n (%)
- Any TEAE leading to BOS dose reduction [2]: 4 (20) n (%)
- Any TEAE leading to study discontinuation [2]: 3 (15) n (%)
- Any TEAE related to BOS leading to BOS discontinuation [2]: 0 n (%)
- Any TEAE related to BOS leading to study discontinuation [2]: 0 n (%)
- Any TEAE resulting in death [2]: 1 (5) n (%)
- Any TEAE, grade ≥3 [2]: 19 (95) n (%)
- Serious TEAEs related to BOS [2]: 1 (5) n (%)
- Serious TEAEs, any [2]: 9 (45) n (%)
- TEAE related to BOS, CTCAE grade ≥3: Anemia [2]: 2 (10) n (%)
- TEAE related to BOS, CTCAE grade ≥3: Asthenia [2]: 0 n (%)
- TEAE related to BOS, CTCAE grade ≥3: Blood creatinine phosphokinase increased [2]: 8 (40) n (%)
- TEAE related to BOS, CTCAE grade ≥3: Diarrhea [2]: 0 n (%)
- TEAE related to BOS, CTCAE grade ≥3: Hypophosphatemia [2]: 0 n (%)
- TEAE related to BOS, CTCAE grade ≥3: Lymphopenia [2]: 1 (5) n (%)
- TEAE related to BOS, CTCAE grade ≥3: Muscular weakness [2]: 0 n (%)
- TEAE related to BOS, CTCAE grade ≥3: Myositis [2]: 0 n (%)
- TEAE related to BOS, CTCAE grade ≥3: Neutropenia [2]: 0 n (%)
- TEAE related to BOS, CTCAE grade ≥3: Neutrophil count decreased [2]: 5 (25) n (%)
- TEAE related to BOS, any [2]: 20 (100) n (%)
- TEAE related to BOS, grade ≥3 [2]: 14 (70) n (%)
- Any TEAE [3]: 7 (100) n (%)
- Any TEAE leading to BOS discontinuation [3]: 1 (14) n (%)
- Any TEAE leading to BOS dose interruption [3]: 5 (71) n (%)
- Any TEAE leading to BOS dose reduction [3]: 2 (29) n (%)
- Any TEAE leading to study discontinuation [3]: 1 (14) n (%)
- Any TEAE related to BOS leading to BOS discontinuation [3]: 1 (14) n (%)
- Any TEAE related to BOS leading to study discontinuation [3]: 1 (14) n (%)
- Any TEAE resulting in death [3]: 0 n (%)
- Any TEAE, grade ≥3 [3]: 6 (86) n (%)
- Serious TEAEs related to BOS [3]: 0 n (%)
- Serious TEAEs, any [3]: 2 (29) n (%)
- TEAE related to BOS, CTCAE grade ≥3: Anemia [3]: 0 n (%)
- TEAE related to BOS, CTCAE grade ≥3: Asthenia [3]: 0 n (%)
- TEAE related to BOS, CTCAE grade ≥3: Blood creatinine phosphokinase increased [3]: 2 (29) n (%)
- TEAE related to BOS, CTCAE grade ≥3: Diarrhea [3]: 0 n (%)
- TEAE related to BOS, CTCAE grade ≥3: Hypophosphatemia [3]: 2 (29) n (%)
- TEAE related to BOS, CTCAE grade ≥3: Lymphopenia [3]: 0 n (%)
- TEAE related to BOS, CTCAE grade ≥3: Muscular weakness [3]: 0 n (%)
- TEAE related to BOS, CTCAE grade ≥3: Myositis [3]: 0 n (%)
- TEAE related to BOS, CTCAE grade ≥3: Neutropenia [3]: 0 n (%)
- TEAE related to BOS, CTCAE grade ≥3: Neutrophil count decreased [3]: 1 (14) n (%)
- TEAE related to BOS, any [3]: 7 (100) n (%)
- TEAE related to BOS, grade ≥3 [3]: 6 (86) n (%)
- patients who discontinued study treatment due to AEs (part B, % of 54 screened): 7 (13%) n (%)
- BOS172738-related TEAEs (parts A and B, final cut-off): 85%
- BOS172738-related TEAEs, grade ≥3 (parts A and B, final cut-off): 54%
- BOS172738-related grade ≥3 anemia (parts A and B, final cut-off): 9%
- BOS172738-related grade ≥3 blood creatine phosphokinase increased (parts A and B, final cut-off): 25%
- BOS172738-related grade ≥3 neutrophil count decreased (parts A and B, final cut-off): 10%
- patients with at least one TEAE (parts A and B, final data cut-off): 100%
- elevated blood creatine phosphokinase leading to dose interruption (pooled data): 28%
- elevated blood creatine phosphokinase leading to dose reduction (pooled data): 17%
- elevated blood creatine phosphokinase leading to treatment discontinuation (pooled data): 2%
